ABCB6 inh 2 – blocks the human ABCB6 transporter; Q9NP58; K562-ABCB6 porphyrin accumulation, flow cytometry, 1 h; active compounds read low; fluorescence ratio to DMSO, % at 10 µM; hit rate 0.19% among 360,000; AID 602162;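 active = fluorescence ratio to DMSO below 75%, the collection mean minus 3 SD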;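 also: signal is porphyrin accumulated inside mitochondria; 100% equals median channel fluorescence of DMSO control wells; lower ratio means ABCB6 inhibition with less porphyrin fluorescence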
GAA850 FXN act – frataxin GAA850 promoter activation; activation, % at 6 µM; hit rate 0.56% among 360,000; HEK293 lucGAA850 FXN promoter luciferase reporter, 24 h; percent of 10 µM SAHA response;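 active = activation above the average of all compounds screened plus 3 SD, cutoff fixed separately per campaign, cut at about 7.5% in these data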;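 also: 0% = DMSO wells and 100% = 10 µM SAHA wells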
SR-BI DiI inh – inhibitors of mouse SR-BI mediated HDL lipid uptake; Q61009; ldlA[mSR-BI] CHO cells, DiI-HDL uptake fluorescence, 3 h; inhibition, % at 12.5 µM; hit rate 0.96% among 320,000; AID 488896;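 active = mean replicate inhibition of at least 70% and a set share of replicates each scoring 70 or more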;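 also: 0% = median of neutral control wells and 100% = median of positive control wells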
Target sequence (Q61009 whole entry, looked up): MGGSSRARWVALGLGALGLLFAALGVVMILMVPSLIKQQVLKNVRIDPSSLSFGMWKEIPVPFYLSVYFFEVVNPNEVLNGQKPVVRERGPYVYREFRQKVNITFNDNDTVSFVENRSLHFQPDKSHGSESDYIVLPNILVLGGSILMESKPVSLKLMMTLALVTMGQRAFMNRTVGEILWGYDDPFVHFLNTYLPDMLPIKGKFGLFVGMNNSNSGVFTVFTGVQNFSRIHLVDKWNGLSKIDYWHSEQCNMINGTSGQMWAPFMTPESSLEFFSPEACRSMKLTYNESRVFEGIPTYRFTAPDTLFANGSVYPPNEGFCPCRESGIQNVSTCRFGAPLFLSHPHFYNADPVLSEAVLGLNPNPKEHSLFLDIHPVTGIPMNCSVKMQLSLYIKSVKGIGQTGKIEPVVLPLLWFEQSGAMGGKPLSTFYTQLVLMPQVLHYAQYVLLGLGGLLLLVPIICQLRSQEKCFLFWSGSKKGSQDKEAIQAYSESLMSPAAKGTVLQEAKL
SR-BI uptake up – activators of SR-BI mediated HDL lipid uptake; activation, % at 12.5 µM; CHO ldlA[mSR-BI] cells, DiI-HDL uptake fluorescence, 3 h; 100 = double the neutral-control signal; AID 504775; hit rate 0.096% among 320,000;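 active = mean replicate activation of at least 60% and every replicate at or above 60%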;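 also: 0% = median plate neutral-control signal and 100% = twice that signal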
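Test system: SR-BI-overexpressing, LDLR-lacking CHO cells; Medium: Ham's F12 with 0.5% BSA, HEPES 25 mM, pH 7.4; Schedule: 3 h, 37 °C; Technique: bottom-read fluorescence, 550/595 nm.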
AHR activator – activators of human aryl hydrocarbon receptor. P35869. AHR-responsive luciferase reporter cells, luminescence. activation, % at 5 µM. hit rate 2.5% among 320,000; in the data active = activation above about 47%;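 also: 0% = vehicle wells and 100% = reference agonist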
HIF activator – HIF pathway transcriptional activation | U2OS HRE-luciferase reporter, luminescence; normalized: DMSO 0%, desferrioxamine 100% | activation, % at 7.5 µM (by protocol) | hit rate 0.32% among 300,000 | AID 1910;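 active = mean activation of at least 10% of the iron chelator positive control signal, with at least half of replicates also reaching 10%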
Numbers without * were called inactive. Most compounds without a hit are left out; they make up all but 3.9% or so of the library.

Results for Cc1cc(N(C)C(=O)c2ccc3c(c2)S(=O)(=O)c2cc(Cl)ccc2C3=O)c(C(F)(F)F)o1 ?
ABCB6 inh 2: 95; GAA850 FXN act: -1; SR-BI DiI inh: 74*; SR-BI uptake up: -74; AHR activator: -2

What do the screens show for `COc1ccc(Nc2nc(NCCO)nc(N3CCCC3)n2)cc1`?
ABCB6 inh 2: 93; GAA850 FXN act: 1; SR-BI DiI inh: -21; SR-BI uptake up: 21; AHR activator: 28; HIF activator: 0

What do the screens show for `COc1ccc2cc(C(=O)N/N=C/c3sc4ccccc4c3O)ccc2c1`?
ABCB6 inh 2: 101; GAA850 FXN act: 3; SR-BI DiI inh: 96*; SR-BI uptake up: -96; AHR activator: 44; HIF activator: 0

How did COc1ccccc1NC(=O)CSc1c2c(nc3ccccc13)CCC2 do in these assays?
ABCB6 inh 2: 93; GAA850 FXN act: 0; SR-BI DiI inh: 13; SR-BI uptake up: -13; AHR activator: 47*; HIF activator: 0

How did COCC(=O)Nc1nc2ccccc2s1 do in these assays?
ABCB6 inh 2: 92; GAA850 FXN act: 1; SR-BI DiI inh: -29; SR-BI uptake up: 29; AHR activator: 21; HIF activator: 2

What do the screens show for `CCN/N=C(\Cc1nc2ccccc2[nH]1)c1ccccc1`?
ABCB6 inh 2: 95; GAA850 FXN act: 1; SR-BI DiI inh: 13; SR-BI uptake up: -13; AHR activator: 19; HIF activator: 1

What do the screens show for `CCOC(=O)c1cc(NC(=O)/C=C\C(=O)O)ccc1Cl`?
ABCB6 inh 2: 106; GAA850 FXN act: -2; SR-BI DiI inh: -21; SR-BI uptake up: 21; AHR activator: 0; HIF activator: 0

What do the screens show for `Cc1ccc(C(=O)NCCc2n[nH]c(=S)n2C)cc1`?
ABCB6 inh 2: 96; GAA850 FXN act: 5; SR-BI DiI inh: -7; SR-BI uptake up: 7; AHR activator: 3; HIF activator: 0

How did O=[N+]([O-])c1ccc(-c2c(-c3ccccc3)ncc3ccc(F)cc23)cc1 do in these assays?
ABCB6 inh 2: 100; GAA850 FXN act: 1; SR-BI DiI inh: 17; SR-BI uptake up: -17; AHR activator: 3

What do the screens show for `CC(C)(CNC(=O)c1ccccc1NS(C)(=O)=O)N1CCCCC1`?
ABCB6 inh 2: 97; GAA850 FXN act: 1; AHR activator: 2; HIF activator: 0

Results for CCc1nnc(NC(=O)c2ccc(S(=O)(=O)N3CCc4ccccc4C3)cc2)s1 ?
ABCB6 inh 2: 104; GAA850 FXN act: 1; SR-BI DiI inh: -5; SR-BI uptake up: 5; AHR activator: 2; HIF activator: 0

How did CCC1CCCCN1S(=O)(=O)c1c(C)n(C)c(=O)n(C)c1=O (centres undefined) do in these assays?
ABCB6 inh 2: 98; GAA850 FXN act: 2; SR-BI DiI inh: 8; SR-BI uptake up: -8; AHR activator: -2; HIF activator: 0

What do the screens show for `COC(=O)CCCC1=CC2=CC(=O)C(C)(OC(=O)c3cccs3)C(=O)C2=CN1Cc1ccc2c(c1)OCO2` (centres undefined)?
ABCB6 inh 2: 99; GAA850 FXN act: 0; SR-BI DiI inh: -14; SR-BI uptake up: 14; AHR activator: 2; HIF activator: 19*

How did COCCOc1ccc(C(F)(F)F)cc1NC(=O)c1ccc(C(F)(F)F)cc1 do in these assays?
ABCB6 inh 2: 89; GAA850 FXN act: 0; SR-BI DiI inh: 18; SR-BI uptake up: -18; AHR activator: 70*; HIF activator: -1

How did COc1ccccc1/C=N/NC(=O)c1cccc2ccccc12 do in these assays?
ABCB6 inh 2: 97; GAA850 FXN act: 0; SR-BI DiI inh: 77*; SR-BI uptake up: -77; AHR activator: 8; HIF activator: 2

Results for C[C@H](CO)N1C[C@H](C)[C@@H](CN(C)S(=O)(=O)c2ccc(F)cc2)Oc2ccc(NC(=O)Nc3ccc(C(F)(F)F)cc3)cc2C1=O ?
ABCB6 inh 2: 99; GAA850 FXN act: 0; SR-BI DiI inh: -43; SR-BI uptake up: 43; AHR activator: 1

How did COc1ccc(C)cc1NC(=O)c1ccc(OCc2c(C)noc2C)cc1 do in these assays?
ABCB6 inh 2: 93; GAA850 FXN act: 0; SR-BI DiI inh: 71*; SR-BI uptake up: -71; AHR activator: -6

Results for COc1ccc(Nc2nc(C)nc3c2oc2ccccc23)cc1 ?
ABCB6 inh 2: 98; GAA850 FXN act: 1; SR-BI DiI inh: -9; SR-BI uptake up: 9; AHR activator: 11; HIF activator: 0

What do the screens show for `Cc1[nH]c2c(C)cccc2c1CCNS(=O)(=O)c1cccc([N+](=O)[O-])c1`?
ABCB6 inh 2: 97; GAA850 FXN act: 1; SR-BI DiI inh: 17; SR-BI uptake up: -17; AHR activator: 8; HIF activator: 1

Results for CCCC(=O)Nc1ccc(C(=O)Nc2ccc([N+](=O)[O-])cc2OC)cc1 ?
ABCB6 inh 2: 78; GAA850 FXN act: 2; SR-BI DiI inh: 77*; SR-BI uptake up: -77; AHR activator: 39; HIF activator: 0

Results for CCOc1ccccc1/C=N/Nc1ccccc1[N+](=O)[O-] ?
ABCB6 inh 2: 106; GAA850 FXN act: 4; SR-BI DiI inh: 36; SR-BI uptake up: -36; AHR activator: 14; HIF activator: 0

Results for O=C(CN1C(=O)NC2(CCCC2)C1=O)NCc1ccco1 ?
ABCB6 inh 2: 98; GAA850 FXN act: 1; SR-BI DiI inh: -10; SR-BI uptake up: 10; AHR activator: -3

How did CC(C)c1nc(SCC(=O)NC2CCCCC2)c2ccccc2n1 do in these assays?
ABCB6 inh 2: 95; GAA850 FXN act: 2; SR-BI DiI inh: -7; SR-BI uptake up: 7; AHR activator: -1; HIF activator: -1

What do the screens show for `O=C(CC12CC3CC(CC(C3)C1)C2)NCc1ccc(F)cc1`?
ABCB6 inh 2: 100; GAA850 FXN act: 0; SR-BI DiI inh: 83*; SR-BI uptake up: -83; AHR activator: 0; HIF activator: 0

What do the screens show for `CC1CCN(S(=O)(=O)c2ccc3c4c2CC(=O)N4CC(C)S3)CC1` (centres undefined)?
ABCB6 inh 2: 88; GAA850 FXN act: 0; SR-BI DiI inh: 7; SR-BI uptake up: -7; AHR activator: 10; HIF activator: 187*

How did O=[N+]([O-])c1cccc(-c2nc(-c3cccs3)c(-c3cccs3)[nH]2)c1 do in these assays?
ABCB6 inh 2: 99; GAA850 FXN act: -3; SR-BI DiI inh: 91*; SR-BI uptake up: -91; AHR activator: 63*; HIF activator: 0

Results for COCC(=O)n1nc(NCc2ccc(OC)cc2)nc1NCc1ccc(OC)cc1 ?
ABCB6 inh 2: 94; GAA850 FXN act: -1; SR-BI DiI inh: 14; SR-BI uptake up: -14; AHR activator: -1; HIF activator: 0

Results for Cc1ccsc1/C=N/n1c(-c2ccccn2)n[nH]c1=S ?
ABCB6 inh 2: 107; GAA850 FXN act: 0; SR-BI DiI inh: 1; SR-BI uptake up: -1; AHR activator: 51*; HIF activator: 0

Screens from PubChem BioAssay.
